PABP polyA inh – PABP-poly(A) binding inhibition | P11940 | PABP-poly(A) RNA binding, fluorescence polarization | 1% of 290,000 active | inhibition, % at 35 µM;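 also: calls also rest on retests at 20 µM and on dose response follow-up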
Target sequence (P11940 whole entry, looked up): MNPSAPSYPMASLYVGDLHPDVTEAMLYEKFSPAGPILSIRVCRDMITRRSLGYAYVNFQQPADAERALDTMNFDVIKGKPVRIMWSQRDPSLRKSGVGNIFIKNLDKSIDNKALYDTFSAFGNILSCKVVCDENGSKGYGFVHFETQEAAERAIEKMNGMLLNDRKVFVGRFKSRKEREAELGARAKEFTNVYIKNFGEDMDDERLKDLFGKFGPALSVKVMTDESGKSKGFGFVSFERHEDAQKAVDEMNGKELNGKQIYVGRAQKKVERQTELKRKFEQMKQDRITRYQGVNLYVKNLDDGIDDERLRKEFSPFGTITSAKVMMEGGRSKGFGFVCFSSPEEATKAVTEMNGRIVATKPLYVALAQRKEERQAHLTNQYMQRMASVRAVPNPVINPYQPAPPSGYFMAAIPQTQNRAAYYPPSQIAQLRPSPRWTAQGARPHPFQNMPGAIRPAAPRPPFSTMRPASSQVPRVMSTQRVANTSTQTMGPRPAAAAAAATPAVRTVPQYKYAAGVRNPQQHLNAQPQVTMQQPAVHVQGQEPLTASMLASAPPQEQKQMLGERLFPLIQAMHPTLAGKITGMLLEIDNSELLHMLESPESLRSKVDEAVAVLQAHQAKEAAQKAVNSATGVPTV
MLLE-PAM2 inh – blocks PAM2 peptide binding to the PABP1 MLLE domain; P11940; GST-MLLE / FITC-PAM2 fluorescence polarization; inhibition, % at 20 µM; 0.36% of 360,000 active; AID 588489; in the data active = inhibition above about 35%, passing the limit was not always enough;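 also: plate controls were DMSO wells with GST-MLLE for no effect and wells lacking GST-MLLE protein for full effect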
core dimer inh – blocks dimerization of HCV core protein. inhibition, % at 5 µM. TR-FRET GST/Flag-core106 dimerization, 1536-well. AID 1899. 0.33% of 300,000 active;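 active = inhibition above the mean of all tested compounds plus 3 SD, set per screening campaign, cut at about 45% in these data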
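System: GST/Flag-tagged HCV core106 proteins. Incubation: compound-protein-antibody incubation 4 h at 22.5 °C. Technique: HTRF with 340 nm excitation, 617/671 nm emission. Medium: KF-containing HEPES buffer, pH 7.45, DTT, CHAPS, BSA. Read-out: inhibition (%) from 671 over 617 nm ratio. Also added: Eu(K)-anti-GST 90 ng/mL plus XL665-anti-Flag 1 µg/mL.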
HCV NS3 hel inh – HCV NS3 helicase inhibition; NS3 helicase DNA unwinding, Cy5 molecular beacon fluorescence; inhibition, % at 10.9 µM; 0.56% of 290,000 active; AID 1800;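 active = inhibition above the mean of all tested compounds plus 3 SD, set per campaign, cut at about 35% in these data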;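 also: 0% = DMSO wells and 100% = thioflavine S control wells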
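System: NS3 helicase fragment of HCV / Schedule: 1 h at 25 °C / Control set: DMSO alone as 0% and 110 µM thioflavine S as 100% / Reagent: Cy5/quencher beacon DNA duplex and ATP to start / Technique: Cy5 fluorescence / Replication: singlicate / Evaluation: % inhibition of end-to-start signal ratio versus controls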
eIF4H FP inh – inhibitors of RNA binding by human eIF4H | Q15056 | eIF4H fluorescence polarization binding assay | inhibition, % at 35 µM | 0.94% of 290,000 active | AID 2012;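 also: calls also rest on retests at 20 µM and on dose response follow-up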
DNA FID counter – fluorescent intercalator displacement, NS3 helicase counter-screen; DNA fluorescent intercalator displacement, fluorescence; inhibition, % at 7.9 µM; 0.17% of 290,000 active; in the data active = inhibition above about 37%;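 also: 0% = vehicle and 100% = reference compound; higher means more ethidium bromide displaced from hairpin DNA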
* = called active by the depositor; ? = inconclusive; / = not tested or not shown; + = active, no number. This is a sample that favours compounds with a hit; in the whole collection about 2% have one here. Unless noted, no rule for the calls is given here.

SMILES	PABP polyA inh	MLLE-PAM2 inh	core dimer inh	HCV NS3 hel inh	eIF4H FP inh	DNA FID counter
CCOC(=O)C1=C[C@@H](c2ccccc2)N(S(=O)(=O)c2ccc(C)cc2)[C@H]1c1ccccc1Cl	/	2	/	/	/	/
NS(=O)(=O)c1ccc(N/N=C/c2ccc(O)cc2O)c([N+](=O)[O-])c1	3	14	-23	-12	12	16
CN(C(=O)c1cc(-c2cccs2)nn1-c1ccccc1)C1CCS(=O)(=O)C1 (centres undefined)	/	6	/	/	/	/
CCc1ccc(C(N)=S)cc1	?	41*	2	7	-7	-2
O=S(=O)(c1cccs1)N1CCCCC1	/	-6	/	/	/	/
O=C(NC(=S)Nc1nc(-c2ccccc2)cs1)c1cncc(Br)c1	4	45*	4	1	-12	-2
CCCC(=O)N1CCCC1(C)C(=O)Nc1ccc2c(c1)CCN2C(C)=O (centres undefined)	/	-5	/	/	/	/
CC(=O)c1ccc(Nc2nc(C(N)COCc3ccccc3)cs2)cc1 (centres undefined)	/	-3	/	/	/	/
c1ccc(NC2=NCCCCS2)cc1	2	-6	3	6	108*	-3
Cc1[nH]c2ccccc2c1C1=NNC(=Nc2ccc(F)cc2)SC1	86*	-143	-20	-5	+	-1
CC(CS(=O)(=O)c1cccc2cccnc12)N1CCCCC1 (centres undefined)	79*	31	0	1	53*	-10
O=C(c1ccc(F)cc1)N1CCOCC1	3	9	-2	-3	-7	-1
O=C(COC(=O)Cc1ccc(S(=O)(=O)N2CCCCC2)s1)Nc1ccc2c(c1)OCO2	6	-9	63*	7	10	-16
NC(=O)c1cc(S(=O)(=O)N2CCOCC2)cs1	-2	-1	0	-2	-2	0
O=C(O)CCC(=O)Nc1ccccc1N1CCOCC1	55*	1	-5	-9	14*	0
NC(=S)n1[nH]c(-c2ccc([N+](=O)[O-])cc2)c(N=Nc2ccccc2[N+](=O)[O-])c1=O	-31	32	/	17	38	-4
CC(OC(=O)Cc1cccc(C(F)(F)F)c1)C(=O)Nc1ccc(Cl)cn1 (centres undefined)	-4	3	3	-19	-10	-17
CN1CCN(c2ccc(NC(=O)CSc3nnnn3-c3ccccc3Cl)cc2)CC1	-8	-5	-7	-67	-1	37*
O=C(Nc1nnc(C2CCCCC2)s1)C1CC(=O)N(c2ccccc2)C1 (centres undefined)	-6	11	-7	15	-3	-46
Cn1nnc(NC(=S)NC(=O)/C=C/c2ccco2)n1	82*	30	2	27	88*	-4
Cc1cc(=O)oc2c(CN3CCCC3)c(O)c(Cl)cc12	46	12	1	3	61	-5
CCOc1cc(CNC(C)(C)CO)cc(Br)c1OCc1ccc(Cl)cc1Cl	-5	-2	-13	-40	-6	38*
S=C(Nc1ccc2nc(-c3ccccn3)c(-c3ccccn3)nc2c1)N1CCCCC1	50*	30	/	-6	38	-11
O=C(Nc1ccccc1N1CCOCC1)c1cc(-c2ccco2)nc2ccccc12	32	8	56*	9	82*	-27
COC(=O)C1CCN(C(=O)CN2C(=O)NC(CC(C)C)C2=O)CC1 (centres undefined)	/	0	/	/	/	/
SMILES	PABP polyA inh	MLLE-PAM2 inh	core dimer inh	HCV NS3 hel inh	eIF4H FP inh	DNA FID counter
COc1ccc(C(=O)Nc2ccc(NC(=O)c3ccccc3)cc2)cc1S(=O)(=O)N1CCOCC1	11	-4	-5	11	0	-28
O=C(O)CN1C(=O)C2C3CC(C2C1=O)C1C(c2ccc(F)cc2)c2sc(=O)[nH]c2SC31 (centres undefined)	5	39*	8	0	8	-17
CCCn1nnc(NC(=O)/C=C/c2ccco2)n1	5	1	2	8	-4	-6
CCCOc1ccc(C(=O)NNC(=S)NC(=O)c2cc(-c3ccc(Cl)cc3)nc3ccccc23)cc1	-6	39*	22	16	12	-4
Cn1c(=O)c(C(=O)NCCc2ccc(Cl)cc2)c(O)c2ccccc21	2	-4	-5	4	-3	-6
Cc1cc2cc(CNC(=O)c3ccc4c(c3)OCO4)ccc2n1C	64*	56*	11	-24	61*	-24
